Reference: paper PMC7797712 (Medicinal Chemistry Research, 2021)
pEC50: −log10 of the molar value.

The molecules below were run on cytoplasmic HBV-DNA replication in AML12HBV10 cells (assay: Antiviral assay in AML12HBV10 cells). Settings: AML12HBV10 cells; SAR statement of the text.
Format: cell-based, hepatitis B virus
Outline: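 AML12-derived mouse hepatocyte line carrying a tetracycline-inducible, envelope-deficient HBV genome; seeded at 2 × 10^4 cells/well in tetracycline-free medium. Next day, mock or twofold serial dilution (10 to 0.08 µM) for 48 h. Cells lysed in Tris-HCl pH 7.5/EDTA/NaCl/1% NP-40. Half the lysate NaOH-denatured, neutralised, dot-blotted and hybridised with 32P-labelled HBV minus-strand riboprobe. Phosphorimager quantification; EC50 = concentration reducing HBV DNA by 50%.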

SMILES | Anti-HBV potency compared with 27 (58031), in words
COc1ccc(CN2CN(C(=O)Nc3ccc(F)c(Cl)c3)CCC2=O)c(OC)c1 [Compound 28, N-(3-chloro-4-fluorophenyl)-3-(2,4-dimethoxybenzyl)-4-oxotetrahydropyrimidine-1(2H)-carboxamide] | slightly weaker potency
O=C1CCN(C(=O)Nc2ccc(F)c(Cl)c2)CN1Cc1ccncc1 [Compound 29, N-(3-chloro-4-fluorophenyl)-4-oxo-3-(pyridin-4-ylmethyl)tetrahydropyrimidine-1(2H)-carboxamide] | less active
O=C1CCN(C(=O)Nc2ccc(F)c(Cl)c2)CN1Cc1ccccn1 [Compound 30, N-(3-chloro-4-fluorophenyl)-4-oxo-3-(pyridin-2-ylmethyl)tetrahydropyrimidine-1(2H)-carboxamide] | less active
O=C1CCN(C(=O)Nc2ccc(F)c(Cl)c2)CN1CC1CCN(c2ccccc2)C1 (centres unmarked) [Compound 32, N-(3-chloro-4-fluorophenyl)-4-oxo-3-((1-phenylpyrrolidin-3-yl)methyl)tetrahydropyrimidine-1(2H)-carboxamide] | failed to improve the potencies
O=C1CCN(C(=O)Nc2ccc(F)c(Cl)c2)CN1CC1CN(c2ccccc2)C(=O)O1 (centres unmarked) [Compound 33, N-(3-chloro-4-fluorophenyl)-4-oxo-3-((2-oxo-3-phenyloxazolidin-5-yl)methyl)tetrahydropyrimidine-1(2H)-carboxamide] | failed to improve the potencies
O=C1CCN(C(=O)Nc2cccc(Cl)c2)CN1Cc1ccc(F)cc1F [Compound 35, N-(3-chlorophenyl)-3-(2,4-difluorobenzyl)-4-oxotetrahydropyrimidine-1(2H)-carboxamide] | comparable activities
O=C1CCN(C(=O)Nc2ccc(F)c(C(F)F)c2)CN1Cc1ccc(F)cc1F [Compound 36, 3-(2,4-difluorobenzyl)-N-(3-(difluoromethyl)-4-fluorophenyl)-4-oxotetrahydropyrimidine-1(2H)-carboxamide] | comparable activities
O=C1CCN(C(=O)Nc2cc(F)c(F)c(F)c2)CN1Cc1ccc(F)cc1F [Compound 40, 3-(2,4-difluorobenzyl)-4-oxo-N-(3,4,5-trifluorophenyl)tetrahydropyrimidine-1(2H)-carboxamide] | reduced the activities
O=C1CCN(C(=O)Nc2cc(F)c(F)cc2Cl)CN1Cc1ccc(F)cc1F [Compound 41, N-(2-chloro-4,5-difluorophenyl)-3-(2,4-difluorobenzyl)-4-oxotetrahydropyrimidine-1(2H)-carboxamide] | reduced the activities
O=C1CCN(C(=O)Nc2cc(Cl)c(F)c(Cl)c2)CN1Cc1ccc(F)cc1F [Compound 42, N-(3,5-dichloro-4-fluorophenyl)-3-(2,4-difluorobenzyl)-4-oxotetrahydropyrimidine-1(2H)-carboxamide] | reduced the activities
O=C1CCN(C(=O)NCc2ccccc2F)CN1Cc1ccc(F)cc1F [Compound 43, 3-(2,4-difluorobenzyl)-N-(2-fluorobenzyl)-4-oxotetrahydropyrimidine-1(2H)-carboxamide] | not tolerated
CC1CC(=O)N(Cc2ccc(F)cc2F)CN1C(=O)Nc1ccc(F)c(Cl)c1 (centres unmarked) [Compound 44, N-(3-chloro-4-fluorophenyl)-3-(2,4-difluorobenzyl)-6-methyl-4-oxotetrahydropyrimidine-1(2H)-carboxamide] | reduced activity
O=C1CC(Cc2cc(F)c(F)cc2F)N(C(=O)Nc2ccc(F)c(Cl)c2)CN1Cc1ccc(F)cc1F (centres unmarked) [Compound 45, N-(3-chloro-4-fluorophenyl)-3-(2,4-difluorobenzyl)-4-oxo-6-(2,4,5-trifluorobenzyl)tetrahydropyrimidine-1(2H)-carboxamide] | deteriorated the potency
O=C1CC(CN2CCC(F)(F)CC2)N(C(=O)Nc2ccc(F)c(Cl)c2)CN1Cc1ccc(F)cc1F (centres unmarked) [Compound 46, N-(3-chloro-4-fluorophenyl)-3-(2,4-difluorobenzyl)-6-((4,4-difluoropiperidin-1-yl)methyl)-4-oxotetrahydropyrimidine-1(2H)-carboxamide] | deteriorated the potency
O=C1CC(CN2CCC(F)(F)C2)N(C(=O)Nc2ccc(F)c(Cl)c2)CN1Cc1ccc(F)cc1F (centres unmarked) [Compound 47, N-(3-chloro-4-fluorophenyl)-3-(2,4-difluorobenzyl)-6-((3,3-difluoropyrrolidin-1-yl)methyl)-4-oxotetrahydropyrimidine-1(2H)-carboxamide] | deteriorated the potency
CC1(C)CN(C(=O)Nc2ccc(F)c(Cl)c2)CN(Cc2ccc(F)cc2F)C1=O [Compound 48, N-(3-chloro-4-fluorophenyl)-3-(2,4-difluorobenzyl)-5,5-dimethyl-4-oxotetrahydropyrimidine-1(2H)-carboxamide] | diminished the activities only by two to threefold
O=C1C2CCCC2N(C(=O)Nc2ccc(F)c(Cl)c2)CN1Cc1ccc(F)cc1F (centres unmarked) [Compound 49, N-(3-chloro-4-fluorophenyl)-3-(2,4-difluorobenzyl)-4-oxooctahydro-1H-cyclopenta[d]pyrimidine-1-carboxamide] | diminished the activities only by two to threefold
O=C(Nc1ccc(F)c(Cl)c1)N1CC(c2ccccc2)C(=O)N(Cc2ccc(F)cc2F)C1 (centres unmarked) [Compound 50, N-(3-chloro-4-fluorophenyl)-3-(2,4-difluorobenzyl)-4-oxo-5-phenyltetrahydropyrimidine-1(2H)-carboxamide] | comparable or slightly better potencies
O=C(Nc1ccc(F)c(Cl)c1)N1CC(Cc2ccccc2)C(=O)N(Cc2ccc(F)cc2F)C1 (centres unmarked) [Compound 51, 5-benzyl-N-(3-chloro-4-fluorophenyl)-3-(2,4-difluorobenzyl)-4-oxotetrahydropyrimidine-1(2H)-carboxamide] | diminished the activities only by two to threefold
O=C(Nc1ccc(F)c(Cl)c1)N1CC(n2cc(C3CC3)nn2)C(=O)N(Cc2ccc(F)cc2F)C1 (centres unmarked) [Compound 52, N-(3-chloro-4-fluorophenyl)-5-(4-cyclopropyl-1H-1,2,3-triazol-1-yl)-3-(2,4-difluorobenzyl)-4-oxotetrahydropyrimidine-1(2H)-carboxamide] | comparable or slightly better potencies
O=C(NC1CN(C(=O)Nc2ccc(F)c(Cl)c2)CN(Cc2ccc(F)cc2F)C1=O)c1ccc(F)cc1F (centres unmarked) [Compound 53, N-(3-chloro-4-fluorophenyl)-5-(2,4-difluorobenzamido)-3-(2,4-difluorobenzyl)-4-oxotetrahydropyrimidine-1(2H)-carboxamide] | comparable or slightly better potencies
Cc1ccc(S(=O)(=O)NC2CN(C(=O)Nc3ccc(F)c(Cl)c3)CN(Cc3ccc(F)cc3F)C2=O)cc1 (centres unmarked) [Compound 54, N-(3-chloro-4-fluorophenyl)-3-(2,4-difluorobenzyl)-5-(4-methylphenylsulfonamido)-4-oxotetrahydropyrimidine-1(2H)-carboxamide] | comparable or slightly better potencies
C=CC(=O)NC1CN(C(=O)Nc2ccc(F)c(Cl)c2)CN(Cc2ccc(F)cc2F)C1=O (centres unmarked) [Compound 55, 5-acrylamido-N-(3-chloro-4-fluorophenyl)-3-(2,4-difluorobenzyl)-4-oxotetrahydropyrimidine-1(2H)-carboxamide] | comparable or slightly better potencies

Same assay, conditions: Hepatitis B virus, AML12HBV10, 48 h, read-out: EC50 (50% inhibitory concentration of cytoplasmic HBV-DNA replication)

SMILES | pEC50
O=C1CCN(C(=O)Nc2ccc(F)c(Cl)c2)CN1Cc1ccc(F)cc1 [Compound 21, N-(3-chloro-4-fluorophenyl)-3-(4-fluorobenzyl)-4-oxotetrahydropyrimidine-1(2H)-carboxamide] | 5.69
O=C1CCN(C(=O)Nc2ccc(F)c(Cl)c2)CN1CCc1ccc(F)cc1 [Compound 22, N-(3-chloro-4-fluorophenyl)-3-(4-fluorophenethyl)-4-oxotetrahydropyrimidine-1(2H)-carboxamide] | 5.29

What follows are molecules tested against HBV core protein (Hepatitis B virus genotype D subtype ayw, UniProt P03146) (assay: Western blot assay of HBV core protein dephosphorylation in AML12HBV_DE11 cells). Settings: 30 h, ENAN-34017 2 µM, Bay 41-4109 2 µM, entecavir 1 µM.
Sequence of HBV core protein (P03146 whole entry): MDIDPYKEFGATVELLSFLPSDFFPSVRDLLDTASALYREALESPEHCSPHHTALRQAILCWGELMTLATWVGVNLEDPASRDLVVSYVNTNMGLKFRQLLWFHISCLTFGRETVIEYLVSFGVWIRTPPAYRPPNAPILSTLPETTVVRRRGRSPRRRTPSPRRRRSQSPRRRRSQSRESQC
Format: cell-based
Outline: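 Controls: cells kept with tetracycline, or tetracycline-free and mock treated. Test cells tetracycline-free, treated 30 h, then lysed in LDS loading buffer and boiled 100 °C for 20 min. Run on 12% Bis-Tris gel in MOPS buffer, transferred to PVDF. Hyper-phosphorylated and dephosphorylated/hypophosphorylated core protein detected by western blot; β-actin loading control.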

SMILES | Effect on Cp dephosphorylation
C=C1[C@H](CO)[C@@H](O)C[C@@H]1n1cnc2c(=O)[nH]c(N)nc21 [entecavir, reference compound] | did not affect Cp dephosphorylation
